Experimental data published in ChEMBL document CHEMBL5058577, “EUbOPEN Chemogenomics Library 2 (Multiplex)” (2022).

System: Fibroblast
Assay: Multiplex assay against human fibroblast
Assay type: toxicity, cell-based
In short: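 Live cells were stained at seeding with Hoechst33342, BioTracker Green Microtubule Cytoskeleton Dye, MitoTracker Red and Annexin V Alexa Fluor 680, then imaged on a CQ1 microscope at 37°C and 5% CO2 after compound addition. CellPathfinder machine-learning gating split cells into Hoechst high-intensity objects or normal cells. Normal cells were split into healthy, pyknosed or fragmented nuclei, and pyknosed cells into mitotic or apoptotic. Tubulin, mitochondrial-mass and membrane-permeability phenotypes are per cents of healthy-nucleus cells.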

[1] = 12 h, 1 µM, compound concentration 1 uM, replicate 1
[2] = 12 h, 1 µM, compound concentration 1 uM, replicate 2
[3] = 12 h, 10 µM, compound concentration 10 uM, replicate 1
[4] = 12 h, 10 µM, compound concentration 10 uM, replicate 2
[5] = 24 h, 1 µM, compound concentration 1 uM, replicate 1
[6] = 24 h, 1 µM, compound concentration 1 uM, replicate 2
[7] = 24 h, 10 µM, compound concentration 10 uM, replicate 1
[8] = 24 h, 10 µM, compound concentration 10 uM, replicate 2
[9] = 48 h, 1 µM, compound concentration 1 uM, replicate 1
[10] = 48 h, 1 µM, compound concentration 1 uM, replicate 2
[11] = 48 h, 10 µM, compound concentration 10 uM, replicate 1
[12] = 48 h, 10 µM, compound concentration 10 uM, replicate 2

Cc1nn(C)c2nc(NNC(=O)Nc3cc(Cl)nc(Cl)c3)cc(C(C)C)c12
Population Apoptotic (%) [1]: 62%
Population Fragmented Nuclei (%) [1]: 15%
Population Healthy Nuclei (%) [1]: 68%
Population Hoechst High Intensity Objects (%) [1]: 3%
Population Membrane Permeable-Phenotype (%) [1]: 0%
Population Mitochondria Different-Phenotype (%) [1]: 4%
Population Mitotic Cells (%) [1]: 37%
Population Normal (%) [1]: 96%
Population Pyknosed Nuclei (%) [1]: 15%
Population Tubulin-Different-Phenotype (%) [1]: 27%
Total Cell Count [1]: 178
Population Apoptotic (%) [2]: 37%
Population Fragmented Nuclei (%) [2]: 31%
Population Healthy Nuclei (%) [2]: 53%
Population Hoechst High Intensity Objects (%) [2]: 2%
Population Mitochondria Different-Phenotype (%) [2]: 7%
Population Mitotic Cells (%) [2]: 62%
Population Normal (%) [2]: 97%
Population Tubulin-Different-Phenotype (%) [2]: 46%
Total Cell Count [2]: 179
Population Apoptotic (%) [3]: 53%
Population Fragmented Nuclei (%) [3]: 12%
Population Healthy Nuclei (%) [3]: 63%
Population Hoechst High Intensity Objects (%) [3]: 3%
Population Membrane Permeable-Phenotype (%) [3]: 2%
Population Mitochondria Different-Phenotype (%) [3]: 15%
Population Mitotic Cells (%) [3]: 46%
Population Normal (%) [3]: 96%
Population Pyknosed Nuclei (%) [3]: 23%
Population Tubulin-Different-Phenotype (%) [3]: 89%
Total Cell Count [3]: 139
Population Apoptotic (%) [4]: 21%
Population Fragmented Nuclei (%) [4]: 33%
Population Healthy Nuclei (%) [4]: 56%
Population Hoechst High Intensity Objects (%) [4]: 7%
Population Membrane Permeable-Phenotype (%) [4]: 5%
Population Mitochondria Different-Phenotype (%) [4]: 6%
Population Mitotic Cells (%) [4]: 78%
Population Normal (%) [4]: 92%
Population Pyknosed Nuclei (%) [4]: 10%
Total Cell Count [4]: 140
Population Apoptotic (%) [5]: 59%
Population Fragmented Nuclei (%) [5]: 18%
Population Healthy Nuclei (%) [5]: 68%
Population Hoechst High Intensity Objects (%) [5]: 1%
Population Membrane Permeable-Phenotype (%) [5]: 1%
Population Mitochondria Different-Phenotype (%) [5]: 3%
Population Mitotic Cells (%) [5]: 40%
Population Normal (%) [5]: 98%
Population Pyknosed Nuclei (%) [5]: 12%
Population Tubulin-Different-Phenotype (%) [5]: 29%
Total Cell Count [5]: 176
Population Apoptotic (%) [6]: 62%
Population Fragmented Nuclei (%) [6]: 21%
Population Hoechst High Intensity Objects (%) [6]: 2%
Population Membrane Permeable-Phenotype (%) [6]: 2%
Population Mitochondria Different-Phenotype (%) [6]: 6%
Population Mitotic Cells (%) [6]: 37%
Population Normal (%) [6]: 97%
Population Pyknosed Nuclei (%) [6]: 9%
Population Tubulin-Different-Phenotype (%) [6]: 50%
Total Cell Count [6]: 174
Population Apoptotic (%) [7]: 52%
Population Fragmented Nuclei (%) [7]: 12%
Population Healthy Nuclei (%) [7]: 69%
Population Hoechst High Intensity Objects (%) [7]: 4%
Population Membrane Permeable-Phenotype (%) [7]: 1%
Population Mitochondria Different-Phenotype (%) [7]: 22%
Population Mitotic Cells (%) [7]: 47%
Population Normal (%) [7]: 95%
Population Pyknosed Nuclei (%) [7]: 18%
Population Tubulin-Different-Phenotype (%) [7]: 95%
Total Cell Count [7]: 130
Population Apoptotic (%) [8]: 25%
Population Fragmented Nuclei (%) [8]: 28%
Population Healthy Nuclei (%) [8]: 61%
Population Hoechst High Intensity Objects (%) [8]: 8%
Population Membrane Permeable-Phenotype (%) [8]: 0%
Population Mitochondria Different-Phenotype (%) [8]: 6%
Population Mitotic Cells (%) [8]: 75%
Population Normal (%) [8]: 91%
Population Pyknosed Nuclei (%) [8]: 9%
Population Tubulin-Different-Phenotype (%) [8]: 89%
Total Cell Count [8]: 132
Population Apoptotic (%) [9]: 71%
Population Fragmented Nuclei (%) [9]: 18%
Population Healthy Nuclei (%) [9]: 73%
Population Hoechst High Intensity Objects (%) [9]: 1%
Population Membrane Permeable-Phenotype (%) [9]: 1%
Population Mitochondria Different-Phenotype (%) [9]: 2%
Population Mitotic Cells (%) [9]: 28%
Population Normal (%) [9]: 98%
Population Pyknosed Nuclei (%) [9]: 7%
Population Tubulin-Different-Phenotype (%) [9]: 30%
Total Cell Count [9]: 188
Population Apoptotic (%) [10]: 57%
Population Fragmented Nuclei (%) [10]: 34%
Population Healthy Nuclei (%) [10]: 62%
Population Hoechst High Intensity Objects (%) [10]: 2%
Population Membrane Permeable-Phenotype (%) [10]: 2%
Population Mitotic Cells (%) [10]: 42%
Population Normal (%) [10]: 97%
Population Pyknosed Nuclei (%) [10]: 3%
Population Tubulin-Different-Phenotype (%) [10]: 36%
Total Cell Count [10]: 184
Population Apoptotic (%) [11]: 93%
Population Fragmented Nuclei (%) [11]: 16%
Population Healthy Nuclei (%) [11]: 70%
Population Hoechst High Intensity Objects (%) [11]: 8%
Population Membrane Permeable-Phenotype (%) [11]: 2%
Population Mitochondria Different-Phenotype (%) [11]: 31%
Population Mitotic Cells (%) [11]: 6%
Population Normal (%) [11]: 91%
Population Pyknosed Nuclei (%) [11]: 13%
Population Tubulin-Different-Phenotype (%) [11]: 96%
Total Cell Count [11]: 129
Population Apoptotic (%) [12]: 62%
Population Fragmented Nuclei (%) [12]: 38%
Population Healthy Nuclei (%) [12]: 56%
Population Hoechst High Intensity Objects (%) [12]: 3%
Population Mitochondria Different-Phenotype (%) [12]: 5%
Population Mitotic Cells (%) [12]: 37%
Population Normal (%) [12]: 96%
Population Pyknosed Nuclei (%) [12]: 5%
Population Tubulin-Different-Phenotype (%) [12]: 85%
Total Cell Count [12]: 155
